From ChEMBL document CHEMBL1764974, “The discovery of phthalazinone-based human H1 and H3 single-ligand antagonists suitable for intranasal administration for the treatment of allergic rhinitis” (J Med Chem, 2011) come the findings set out here.

Data set [1] is described as follows: Solubility of the compound in phosphate buffered saline at pH 5. It is filed as physicochemical.
Data set [2] is described as follows: Lipophilicity, log D of the compound. Type of data set: physicochemical. The settings on record: octanol/water; read-out: logD.
Another data set deals with Histamine H3 receptor (Homo sapiens, UniProt Q9Y5N1). As to the kind of experiment: Antagonist activity at human recombinant histamine H3 receptor expressed in CHO cells assessed as inhibition of histamine-induced GTP-gammaS binding. Type of data set: functional, cell-based. In a few lines: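 Membranes from CHO cells transfected with cloned human H3 receptor; reduction of histamine-stimulated GTPγS binding, detected by scintillation proximity.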
(In general: GTPγS resists hydrolysis and so accumulates on activated G proteins.)

In data set [3] the target is T1, Alpha-1A adrenergic receptor (Homo sapiens, UniProt P35348).
T1 sequence (P35348 whole entry): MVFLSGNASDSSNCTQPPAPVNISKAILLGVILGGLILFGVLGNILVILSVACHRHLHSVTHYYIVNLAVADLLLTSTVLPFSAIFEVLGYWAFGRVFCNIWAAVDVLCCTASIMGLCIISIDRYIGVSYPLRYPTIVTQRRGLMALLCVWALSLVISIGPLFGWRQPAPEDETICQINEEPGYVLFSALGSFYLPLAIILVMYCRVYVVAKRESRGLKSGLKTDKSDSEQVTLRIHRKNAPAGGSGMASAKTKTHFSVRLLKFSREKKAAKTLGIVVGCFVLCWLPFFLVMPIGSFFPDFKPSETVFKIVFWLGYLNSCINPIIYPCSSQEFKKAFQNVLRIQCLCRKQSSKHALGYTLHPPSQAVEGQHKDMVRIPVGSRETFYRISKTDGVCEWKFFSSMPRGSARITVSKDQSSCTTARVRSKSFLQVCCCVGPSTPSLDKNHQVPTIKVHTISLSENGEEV
As to the kind of experiment: Binding affinity to human adrenergic alpha1A receptor expressed in rat intact fibroblasts.

The target of data set [4] is T2, Alpha-1B adrenergic receptor (Homo sapiens, UniProt P35368).
T2 sequence (P35368 whole entry): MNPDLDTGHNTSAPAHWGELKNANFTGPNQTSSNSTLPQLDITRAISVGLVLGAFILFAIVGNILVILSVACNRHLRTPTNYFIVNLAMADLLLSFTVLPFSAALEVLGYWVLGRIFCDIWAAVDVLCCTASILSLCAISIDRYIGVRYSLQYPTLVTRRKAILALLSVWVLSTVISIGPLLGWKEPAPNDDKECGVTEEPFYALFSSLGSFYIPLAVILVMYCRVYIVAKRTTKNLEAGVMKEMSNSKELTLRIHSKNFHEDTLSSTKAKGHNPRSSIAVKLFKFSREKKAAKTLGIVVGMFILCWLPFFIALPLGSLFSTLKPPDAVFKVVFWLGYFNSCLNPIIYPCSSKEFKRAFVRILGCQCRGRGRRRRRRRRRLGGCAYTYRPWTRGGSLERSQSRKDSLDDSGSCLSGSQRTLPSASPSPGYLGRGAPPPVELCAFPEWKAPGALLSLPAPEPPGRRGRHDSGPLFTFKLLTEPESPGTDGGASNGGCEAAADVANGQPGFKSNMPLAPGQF
The data set can be described thus: Binding affinity to human adrenergic Alpha-1B receptor expressed in rat intact fibroblasts. In a few lines:
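Plate-based calcium imaging in intact Rat1 fibroblasts expressing the human α1B adrenoceptor.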

Data set [5] in a line: Clearance in CD rat at 3 mg/kg, po and 1 mg/kg, iv. Type of data set: ADME, organism-based. To be noted: in vivo. The method, boiled down: (§1)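 Male CD rats dosed 3.0 mg/kg po and 1.0 mg/kg iv, groups of 3 or 7 animals. Clearance, Vss, t1/2 and F are reported with ranges, and clearance is also expressed as % of liver blood flow.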
Data set [6] in a line: Clearance in Beagle dog at 2 mg/kg, po and 1 mg/kg, iv. It is filed as ADME, organism-based, Canis lupus familiaris. The settings on record: in vivo.
Data set [7] in a line: Volume of distribution at steady state in CD rat at 3 mg/kg, po and 1 mg/kg, iv. The settings on record: in vivo, read-out: Vdss. It is filed as ADME, organism-based. The method, boiled down: as §1
The nature of data set [8]: Volume of distribution at steady state in Beagle dog at 2 mg/kg, po and 1 mg/kg, iv. To be noted: in vivo, read-out: Vdss. Type of data set: ADME, organism-based, Canis lupus familiaris.
Data set [9] can be described thus: Half life in CD rat at 3 mg/kg, po and 1 mg/kg, iv. It is filed as ADME, organism-based. The settings on record: in vivo. The method, boiled down:
as §1

Data set [10] is described as follows: Half life in Beagle dog at 2 mg/kg, po and 1 mg/kg, iv. Type of data set: ADME, organism-based, Canis lupus familiaris. The settings on record: in vivo.
In the next data set the test system is Rattus norvegicus. As to the kind of experiment: Liver blood flow in CD rat at 3 mg/kg, po and 1 mg/kg, iv. Type of data set: ADME, organism-based. To be noted: in vivo. The method, boiled down: as §1
Data set [11] in a line: Oral bioavailability in CD rat at 3 mg/kg. The settings on record: in vivo. It is filed as ADME, organism-based. In a few lines: as §1
Data set [12] in a line: Oral bioavailability in Beagle dog at 2 mg/kg. It is filed as ADME, organism-based, Canis lupus familiaris. To be noted: in vivo.
Data set [13] in a line: Bioavailability in intranasally dosed human. Type of data set: ADME, organism-based. To be noted: in vivo, inhaled or intranasal.
Data set [14] can be described thus: Ratio of drug level in brain to blood in CD rat at 1 mg/kg, iv. Type of data set: ADME, organism-based. Also noted: dose 1 mg/kg, route intravenous. To be noted: read-out: BBR.
In a further data set the target is Cytochrome P450 2D6 (Homo sapiens, UniProt P10635). The data set can be described thus: Inhibition of CYP2D6. Type of data set: ADME.
For a further data set, the system named is Cavia porcellus. The data set can be described thus: Antiallergic rhinitis activity in conscious guinea pig assessed as duration of inhibition of histamine-induced nasal congestion at 1 mg/ml administered intranasally. It is filed as functional.
Data set [15] in a line: Solubility of the compound in phosphate buffered saline at pH 7.4. Type of data set: physicochemical.
Data set [16] deals with T3, Histamine H1 receptor (Homo sapiens, UniProt P35367). The data set can be described thus: Antagonist activity at human recombinant histamine H1 receptor expressed in intact CHO cells assessed as inhibition of histamine-induced cellular calcium mobilization by FLIPR assay. It is filed as functional, cell-based. The method, boiled down:
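Human recombinant H1 receptor in intact CHO cells; inhibition of agonist-induced calcium mobilization read with Fluo-4AM in FLIPR. EC50 came from a four-parameter logistic fit, and pA2 = log(DR−1) − log[B], where DR is the EC50 ratio versus control.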
A general note: Calcium flux is commonly read through the fluorescence of an indicator in the cells.

For data set [17], the target named is T3, Histamine H1 receptor. As to the kind of experiment: Antagonist activity at human recombinant histamine H1 receptor expressed in intact CHO cells assessed as inhibition of histamine-induced cellular calcium mobilization at 100 nM after 30 mins by FLIPR assay. To be noted: read-out: pA2 (converted). Type of data set: functional, cell-based. The method, boiled down:
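Intact CHO cells expressing recombinant human H1; Fluo-4AM calcium dye read on FLIPR. Histamine concentration-response curves run without or with antagonist at a single 100 nM, 30 min incubation. EC50 from four-parameter logistic fit; pA2 = log(DR-1) - log[B], DR being EC50 with antagonist over control EC50.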

The target in data set [18] is T3, Histamine H1 receptor. The data set can be described thus: Antagonist activity at human recombinant histamine H1 receptor expressed in intact CHO cells assessed as inhibition of histamine-induced cellular calcium mobilization at 100 nM incubated for 30 mins measured after washout followed by repeat histamine challenge at intervals of 90 and 270 mins by FLIPR assay. It is filed as functional, cell-based.

Activity calls are given as the source filed them.

T3 sequence (P35367 whole entry): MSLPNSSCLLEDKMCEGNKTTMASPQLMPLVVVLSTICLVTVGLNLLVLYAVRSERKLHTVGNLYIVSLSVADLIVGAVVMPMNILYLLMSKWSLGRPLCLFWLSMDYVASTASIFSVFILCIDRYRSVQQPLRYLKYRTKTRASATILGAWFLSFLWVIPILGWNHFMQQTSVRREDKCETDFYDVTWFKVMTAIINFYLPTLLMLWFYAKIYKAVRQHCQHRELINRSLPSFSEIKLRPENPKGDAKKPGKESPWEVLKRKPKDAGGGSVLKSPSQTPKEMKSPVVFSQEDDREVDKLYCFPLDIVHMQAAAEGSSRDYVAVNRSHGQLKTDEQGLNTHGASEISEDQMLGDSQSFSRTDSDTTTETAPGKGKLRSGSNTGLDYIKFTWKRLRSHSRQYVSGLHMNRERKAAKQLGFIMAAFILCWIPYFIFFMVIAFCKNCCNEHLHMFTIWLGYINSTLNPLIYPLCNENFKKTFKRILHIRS
Histamine H3 receptor, sequence (Q9Y5N1 whole entry): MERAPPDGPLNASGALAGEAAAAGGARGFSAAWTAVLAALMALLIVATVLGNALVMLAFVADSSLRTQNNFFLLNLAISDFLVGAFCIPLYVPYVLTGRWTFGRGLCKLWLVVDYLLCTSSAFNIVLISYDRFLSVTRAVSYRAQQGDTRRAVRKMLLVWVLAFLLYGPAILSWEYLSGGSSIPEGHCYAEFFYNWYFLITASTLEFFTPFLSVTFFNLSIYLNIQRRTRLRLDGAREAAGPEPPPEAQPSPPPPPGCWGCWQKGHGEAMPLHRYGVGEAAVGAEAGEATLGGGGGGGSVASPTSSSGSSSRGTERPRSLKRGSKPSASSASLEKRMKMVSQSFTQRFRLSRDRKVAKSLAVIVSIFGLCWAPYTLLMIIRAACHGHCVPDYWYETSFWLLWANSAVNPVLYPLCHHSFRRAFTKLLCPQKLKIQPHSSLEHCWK
Cytochrome P450 2D6, sequence (P10635 whole entry): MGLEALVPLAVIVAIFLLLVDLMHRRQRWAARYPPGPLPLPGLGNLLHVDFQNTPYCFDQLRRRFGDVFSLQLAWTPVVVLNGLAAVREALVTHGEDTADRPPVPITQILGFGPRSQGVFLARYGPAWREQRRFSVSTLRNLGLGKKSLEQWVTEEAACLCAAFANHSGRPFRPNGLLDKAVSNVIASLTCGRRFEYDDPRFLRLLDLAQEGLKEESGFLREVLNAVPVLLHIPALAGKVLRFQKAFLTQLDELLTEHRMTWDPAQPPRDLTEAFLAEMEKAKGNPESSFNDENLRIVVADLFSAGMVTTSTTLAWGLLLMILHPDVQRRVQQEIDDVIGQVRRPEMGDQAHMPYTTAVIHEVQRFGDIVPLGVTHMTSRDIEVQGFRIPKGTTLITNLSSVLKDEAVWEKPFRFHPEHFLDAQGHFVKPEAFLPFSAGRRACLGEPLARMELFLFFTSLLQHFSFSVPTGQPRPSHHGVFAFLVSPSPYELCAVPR

In general, solubility refers to the dissolved amount per volume that the medium holds. The low end stands for little dissolved substance, the high end for much dissolved substance. What is called logD is lipophilicity at a set pH, counting ionised and neutral species. For the compound `Cl.Cl.Cl.O=c1c2ccccc2c(Cc2ccc(Cl)cc2)nn1C[C@H]1CCCN1CCCCc1ccc(OCCCN2CCCCCC2)cc1`, in [1], the solubility was above 11 µg/mL. Moreover, the logD in data set [2] was 2.86.
The term Ki denotes a measure of affinity in units of concentration, obtained from inhibition or displacement. What is called half-life is the time needed for the level to fall by half in the phase considered. Higher therefore signals slow decline. A word on the bioavailability: it is dose-corrected exposure relative to a reference, in per cent. Read a high bioavailability as good availability. The term IC50 denotes the concentration that inhibits the measured activity by half. A lower IC50 goes with inhibition by little substance. On to `CN1CCCC(n2nc(Cc3ccc(Cl)cc3)c3ccccc3c2=O)CC1` (racemic) [AZELASTINE], for which the Ki at Histamine H3 receptor was 158 nM; in data set [3] it was 50.1 nM; in [4] it was 50.1 nM. Also, the clearance in data set [5] amounted to 35 mL/min/kg; in data set [6] it was 22 mL/min/kg. Also, the Vd in [7] is 1.8 L/kg; in data set [8], 4.9 L/kg. The half-life in data set [9] is 1 h; in [10] it was 3.2 h. In the data set on Rattus norvegicus, the LBF is 41%. In addition, the results for the bioavailability in [11], in [12] and in data set [13] were 7%, 46% and 40%, respectively. Further, the Kp in [14] was found to be 7.5. In addition, the IC50 on Cytochrome P450 2D6 was 1000 nM. For the same compound, the Time in the data set on Cavia porcellus is below 24 h.
Take `CN1CCCC(n2nc(Cc3ccc(Cl)cc3)c3ccccc3c2=O)CC1.Cl` (racemic) [AZELASTINE HYDROCHLORIDE]: the logD in [2] amounted to 2.25. The solubility in data set [15] was 144 µg/mL.
Turning to `O=c1c2ccccc2c(Cc2ccc(O)cc2)nn1C[C@H]1CCCN1CCCCc1ccc(OCCCN2CCCCCC2)cc1`, the inhibition constant (Ki) is 12.6 nM at Histamine H1 receptor [16], 0.398 nM at Histamine H3 receptor, 100 nM in data set [3] and 126 nM in [4]. The Kb at Histamine H1 receptor [17] was 3.98 nM. Moreover, the inhibition entry on Histamine H1 receptor [18] was “Active”.
